According to ChEMBL document CHEMBL3734660, “Inhibitory effect of cytotoxic stilbenes related to resveratrol on the expression of the VEGF, hTERT and c-Myc genes” (Eur J Med Chem, 2015):
Values after ≈ are worked out from the molar mass of the structure shown.

Experiments:
[1] = Selectivity ratio of IC50 for HEK293 cells to IC50 for human HT-29 cells; type: ADME, cell-based; settings: HEK293 cells versus HT-29 cells, read-out: Ratio IC50
[2] = Selectivity ratio of IC50 for HEK293 cells to IC50 for human MCF7 cells; type: ADME, cell-based; settings: HEK293 cells versus MCF7 cells, read-out: Ratio IC50
HEK293 = assay: Cytotoxicity against HEK293 cells assessed inhibition of cell proliferation after 3 days by MTT assay; settings: Homo sapiens, HEK293, 72 h
MCF7 = assay: Cytotoxicity against human MCF7 cells assessed inhibition of cell proliferation after 3 days by MTT assay; settings: MCF7, 72 h
HT-29 [3] = assay: Cytotoxicity against human HT-29 cells assessed inhibition of cell proliferation after 3 days by MTT assay; settings: HT-29, 72 h
HT-29 [4] = assay: Inhibition of VEGF protein secretion in human HT-29 cells at 10 ug/mL after 72 hrs by ELISA relative to control; type: functional; set-up: scale not given: the % may be the effect or the level left
HT-29 [5] = assay: Down regulation of VEGF gene expression in human HT-29 cells at 10 ug/mL after 48 hrs by RT-qPCR analysis relative to control; type: functional
Method in brief: (§1)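 HT-29 or MCF-7 cells grown to 70–80% confluence, serum-starved 24 h, then exposed to compound in DMSO for 48 h; DMSO-only control. Total RNA extracted and transcript measured by RT-qPCR, normalized to β-actin and expressed as percentage of control. At least three measurements; mean ± SEM; one-sample t-test.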

HT-29 [6] = assay: Down regulation of hTERT gene expression in human HT-29 cells at 10 ug/mL after 48 hrs by RT-qPCR analysis relative to control; type: functional; method in brief: as §1
HT-29 [7] = assay: Down regulation of c-Myc gene expression in human HT-29 cells at 10 ug/mL after 48 hrs by RT-qPCR analysis relative to control; type: functional; method in brief: as §1

Oc1cccc(/C=C/c2cccc(O)c2)c1
selectivity ratio [1]: 0.8 | selectivity ratio [2]: 1 | IC50 (HEK293): 21 µg/mL (≈ 98.9 µM) | IC50 (MCF7): 21 µg/mL (≈ 98.9 µM) | IC50 (HT-29 [3]): 25.9 µg/mL (≈ 122 µM)

COc1cccc(/C=C/c2ccc(N)cc2)c1
selectivity ratio [1]: 1.1 | selectivity ratio [2]: 0.3 | Activity (HT-29 [4]): 74% | Activity (HT-29 [5]): 100% | Activity (HT-29 [6]): 81% | Activity (HT-29 [7]): 74% | IC50 (HEK293): 18 µg/mL (≈ 79.9 µM) | IC50 (MCF7): 52 µg/mL (≈ 231 µM) | IC50 (HT-29 [3]): 16.1 µg/mL (≈ 71.5 µM)

COc1ccccc1/C=C/c1cccc(O)c1
selectivity ratio [1]: 1.4 | selectivity ratio [2]: 1 | Activity (HT-29 [4]): 69% | Activity (HT-29 [5]): 77% | Activity (HT-29 [6]): 52% | Activity (HT-29 [7]): 100% | IC50 (HEK293): 24 µg/mL (≈ 106 µM) | IC50 (MCF7): 24.3 µg/mL (≈ 107 µM) | IC50 (HT-29 [3]): 17 µg/mL (≈ 75.1 µM)

Nc1ccc(/C=C/c2ccc(O)cc2)cc1
selectivity ratio [1]: 0.03 | selectivity ratio [2]: 0.4 | IC50 (HEK293): 0.8 µg/mL (≈ 3.79 µM) | IC50 (MCF7): 2.2 µg/mL (≈ 10.4 µM) | IC50 (HT-29 [3]): 30.6 µg/mL (≈ 145 µM)

Oc1ccc(/C=C/c2ccccc2O)cc1
selectivity ratio [1]: 0.8 | selectivity ratio [2]: 0.8 | IC50 (HEK293): 17.5 µg/mL (≈ 82.5 µM) | IC50 (MCF7): 21 µg/mL (≈ 98.9 µM) | IC50 (HT-29 [3]): 22 µg/mL (≈ 104 µM)

COc1ccc(/C=C/c2ccccc2N)cc1
selectivity ratio [1]: < 0.1 | selectivity ratio [2]: 1.4 | IC50 (HEK293): 0.6 µg/mL (≈ 2.66 µM) | IC50 (MCF7): 0.4 µg/mL (≈ 1.78 µM) | IC50 (HT-29 [3]): 73 µg/mL (≈ 324 µM)

COc1ccccc1/C=C/c1ccccc1O
selectivity ratio [1]: 0.7 | selectivity ratio [2]: 0.8 | IC50 (HEK293): 15 µg/mL (≈ 66.3 µM) | IC50 (MCF7): 17.9 µg/mL (≈ 79.1 µM) | IC50 (HT-29 [3]): 23 µg/mL (≈ 102 µM)

COc1cccc(/C=C/c2cccc(O)c2)c1
selectivity ratio [1]: 1.6 | selectivity ratio [2]: 1.5 | Activity (HT-29 [4]): 65% | Activity (HT-29 [5]): 60% | Activity (HT-29 [6]): 41% | Activity (HT-29 [7]): 59% | IC50 (HEK293): 19 µg/mL (≈ 84 µM) | IC50 (MCF7): 13 µg/mL (≈ 57.5 µM) | IC50 (HT-29 [3]): 11.5 µg/mL (≈ 50.8 µM)

COc1ccccc1/C=C/c1ccc(O)cc1
selectivity ratio [1]: 1.7 | selectivity ratio [2]: 2.2 | Activity (HT-29 [4]): 67% | Activity (HT-29 [5]): 46% | Activity (HT-29 [6]): 100% | Activity (HT-29 [7]): 100% | IC50 (HEK293): 41 µg/mL (≈ 181 µM) | IC50 (MCF7): 19 µg/mL (≈ 84 µM) | IC50 (HT-29 [3]): 24 µg/mL (≈ 106 µM)

Nc1cccc(/C=C/c2ccc(O)cc2)c1
selectivity ratio [1]: 0.1 | selectivity ratio [2]: 1.2 | IC50 (HEK293): 7 µg/mL (≈ 33.1 µM) | IC50 (MCF7): 6 µg/mL (≈ 28.4 µM) | IC50 (HT-29 [3]): 51 µg/mL (≈ 241 µM)

Nc1ccccc1/C=C/c1ccccc1
selectivity ratio [1]: 0.1 | selectivity ratio [2]: 0.9 | Activity (HT-29 [4]): 59% | Activity (HT-29 [5]): 100% | Activity (HT-29 [6]): 59% | Activity (HT-29 [7]): 100% | IC50 (HEK293): 1.3 µg/mL (≈ 6.66 µM) | IC50 (MCF7): 1.4 µg/mL (≈ 7.17 µM) | IC50 (HT-29 [3]): 17 µg/mL (≈ 87.1 µM)

Nc1ccc(/C=C/c2cccc(O)c2)cc1
selectivity ratio [1]: 0.6 | selectivity ratio [2]: 1 | IC50 (HEK293): 25 µg/mL (≈ 118 µM) | IC50 (MCF7): 24.8 µg/mL (≈ 117 µM) | IC50 (HT-29 [3]): 42 µg/mL (≈ 199 µM)

Nc1ccc(/C=C/c2ccccc2O)cc1
selectivity ratio [1]: 0.6 | selectivity ratio [2]: 1 | IC50 (HEK293): 21.4 µg/mL (≈ 101 µM) | IC50 (MCF7): 23 µg/mL (≈ 109 µM) | IC50 (HT-29 [3]): 37 µg/mL (≈ 175 µM)

COc1ccc(/C=C/c2cccc(N)c2)cc1
selectivity ratio [1]: 0.7 | selectivity ratio [2]: 0.5 | Activity (HT-29 [4]): 73% | Activity (HT-29 [5]): 89% | Activity (HT-29 [6]): 96% | Activity (HT-29 [7]): 100% | IC50 (HEK293): 11 µg/mL (≈ 48.8 µM) | IC50 (MCF7): 23 µg/mL (≈ 102 µM) | IC50 (HT-29 [3]): 16.3 µg/mL (≈ 72.4 µM)

CCCCCCCCCCCC(=O)Nc1ccc(/C=C/c2ccccc2)cc1
selectivity ratio [1]: < 0.1 | selectivity ratio [2]: 1.7 | IC50 (HEK293): 10 µg/mL (≈ 26.5 µM) | IC50 (MCF7): 5.8 µg/mL (≈ 15.4 µM) | IC50 (HT-29 [3]): > 100 µg/mL

Oc1ccccc1/C=C/c1ccccc1O
selectivity ratio [1]: 0.9 | selectivity ratio [2]: 1.1 | IC50 (HEK293): 24.3 µg/mL (≈ 114 µM) | IC50 (MCF7): 23 µg/mL (≈ 108 µM) | IC50 (HT-29 [3]): 25 µg/mL (≈ 118 µM)

Nc1ccccc1/C=C/c1ccccc1O
selectivity ratio [1]: 0.7 | selectivity ratio [2]: 0.7 | IC50 (HEK293): 27 µg/mL (≈ 128 µM) | IC50 (MCF7): 39 µg/mL (≈ 185 µM) | IC50 (HT-29 [3]): 36 µg/mL (≈ 170 µM)

CCCCCCCCCCCC(=O)Nc1cccc(/C=C/c2ccccc2)c1
selectivity ratio [1]: < 0.1 | selectivity ratio [2]: 3.3 | IC50 (HEK293): 11.6 µg/mL (≈ 30.7 µM) | IC50 (MCF7): 3.5 µg/mL (≈ 9.27 µM) | IC50 (HT-29 [3]): > 100 µg/mL

Oc1cccc(/C=C/c2ccccc2O)c1
selectivity ratio [1]: 0.7 | selectivity ratio [2]: 0.9 | IC50 (HEK293): 18 µg/mL (≈ 84.8 µM) | IC50 (MCF7): 20.1 µg/mL (≈ 94.7 µM) | IC50 (HT-29 [3]): 27 µg/mL (≈ 127 µM)

CCCCCCCCCCCC(=O)Nc1ccccc1/C=C/c1ccccc1
selectivity ratio [1]: 6.4 | selectivity ratio [2]: 1.3 | Activity (HT-29 [4]): 79% | Activity (HT-29 [5]): 37% | Activity (HT-29 [6]): 53% | Activity (HT-29 [7]): 45% | IC50 (HEK293): 16 µg/mL (≈ 42.4 µM) | IC50 (MCF7): 12 µg/mL (≈ 31.8 µM) | IC50 (HT-29 [3]): 2.5 µg/mL (≈ 6.62 µM)

COc1ccccc1/C=C/c1ccccc1N
selectivity ratio [1]: < 0.1 | selectivity ratio [2]: < 0.1 | IC50 (HEK293): 2.1 µg/mL (≈ 9.32 µM) | IC50 (MCF7): > 100 µg/mL | IC50 (HT-29 [3]): > 100 µg/mL

Nc1ccccc1/C=C/c1cccc(O)c1
selectivity ratio [1]: 0.7 | selectivity ratio [2]: 1.2 | IC50 (HEK293): 20 µg/mL (≈ 94.7 µM) | IC50 (MCF7): 17 µg/mL (≈ 80.5 µM) | IC50 (HT-29 [3]): 30 µg/mL (≈ 142 µM)

COc1cccc(/C=C/c2cccc(N)c2)c1
selectivity ratio [1]: 0.8 | selectivity ratio [2]: 0.5 | Activity (HT-29 [4]): 73% | Activity (HT-29 [5]): 23% | Activity (HT-29 [6]): 100% | Activity (HT-29 [7]): 34% | IC50 (HEK293): 16 µg/mL (≈ 71 µM) | IC50 (MCF7): 34 µg/mL (≈ 151 µM) | IC50 (HT-29 [3]): 19.6 µg/mL (≈ 87 µM)

COc1cccc(/C=C/c2ccccc2O)c1
selectivity ratio [1]: 0.8 | selectivity ratio [2]: 1.1 | IC50 (HEK293): 20 µg/mL (≈ 88.4 µM) | IC50 (MCF7): 18 µg/mL (≈ 79.5 µM) | IC50 (HT-29 [3]): 26 µg/mL (≈ 115 µM)

Nc1ccccc1/C=C/c1ccc(O)cc1
selectivity ratio [1]: < 0.1 | selectivity ratio [2]: < 0.1 | IC50 (HEK293): 7 µg/mL (≈ 33.1 µM) | IC50 (MCF7): 79 µg/mL (≈ 374 µM) | IC50 (HT-29 [3]): > 100 µg/mL

COc1ccccc1/C=C/c1ccc(N)cc1
selectivity ratio [1]: < 0.1 | selectivity ratio [2]: 0.3 | IC50 (HEK293): 1 µg/mL (≈ 4.44 µM) | IC50 (MCF7): 3.2 µg/mL (≈ 14.2 µM) | IC50 (HT-29 [3]): 22 µg/mL (≈ 97.7 µM)

COc1ccc(/C=C/c2ccc(O)cc2)cc1
selectivity ratio [1]: 0.2 | selectivity ratio [2]: 0.3 | IC50 (HEK293): 3.9 µg/mL (≈ 17.2 µM) | IC50 (MCF7): 11.3 µg/mL (≈ 49.9 µM) | IC50 (HT-29 [3]): 17.4 µg/mL (≈ 76.9 µM)

COc1ccc(/C=C/c2cccc(O)c2)cc1
selectivity ratio [1]: 1.1 | selectivity ratio [2]: 1.1 | Activity (HT-29 [4]): 73% | Activity (HT-29 [5]): 38% | Activity (HT-29 [6]): 48% | Activity (HT-29 [7]): 46% | IC50 (HEK293): 24 µg/mL (≈ 106 µM) | IC50 (MCF7): 21 µg/mL (≈ 92.8 µM) | IC50 (HT-29 [3]): 22 µg/mL (≈ 97.2 µM)

Oc1ccc(/C=C/c2cccc(O)c2)cc1 [(E)-3,4'-STILBENDIOL]
selectivity ratio [1]: 0.2 | selectivity ratio [2]: < 0.1 | IC50 (HEK293): 1.1 µg/mL (≈ 5.18 µM) | IC50 (MCF7): 23 µg/mL (≈ 108 µM) | IC50 (HT-29 [3]): 6.9 µg/mL (≈ 32.5 µM)

COc1cccc(/C=C/c2ccc(O)cc2)c1 [(E)-5-METHOXY-4'-STILBENOL]
selectivity ratio [1]: 0.9 | selectivity ratio [2]: 1.1 | IC50 (HEK293): 24 µg/mL (≈ 106 µM) | IC50 (MCF7): 21 µg/mL (≈ 92.8 µM) | IC50 (HT-29 [3]): 26 µg/mL (≈ 115 µM)

Oc1ccc(/C=C/c2ccc(O)cc2)cc1 [TRANS-4,4'-DIHYDROXYSTILBENE]
selectivity ratio [1]: < 0.1 | selectivity ratio [2]: 0.2 | IC50 (HEK293): 1.2 µg/mL (≈ 5.65 µM) | IC50 (MCF7): 6.8 µg/mL (≈ 32 µM) | IC50 (HT-29 [3]): > 100 µg/mL
